Source: ChEMBL document CHEMBL1143126, “Synthesis, cytotoxic evaluation, and DNA binding of novel thiazolo[5,4-b]quinoline derivatives” (Bioorg Med Chem, 2008)

How the values were obtained:
SW480 = test: Antiproliferative activity against human SW480 cells after 72 hrs by MTT assay; assay type: functional, cell-based; conditions: SW480, 72 h
Procedure, shortened: (§1)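 Cells seeded at 4.5–5.0 · 10⁴ cells/ml/well in 24-well plates, then incubated with or without compounds added in DMSO. After 72 h, MTT in PBS pH 7.2 was added. Formazan was dissolved in DMSO and the plates centrifuged, then absorbance was read at 540 nm. % growth inhibition = (1 − treated/untreated absorbance) × 100.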

DNA [1] = test: Ratio of Qmax for calf thymus DNA to Q50 for calf thymus DNA; assay type: nucleic-acid assay; conditions: Bos taurus
Procedure, shortened: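 Efficiency index calculated as Qmax/Q50 from ethidium displacement titrations (Tris–HCl pH 7.4, 0.15 M NaCl). Compounds were added serially from DMSO stocks (DMSO ≤8%), and quenching was read at 584 nm with 546 nm excitation. Qmax is the maximum quenching; Q50 is the concentration for 50% quenching of bound ethidium.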

DNA [2] = test: Displacement of ethidium bromide from calf thymus DNA; assay type: nucleic-acid assay; conditions: Bos taurus
Procedure, shortened: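 Fluorescence quenching of the DNA–ethidium bromide complex in Tris–HCl pH 7.4 with 0.15 M NaCl and ethidium bromide. Emission read at 584 nm with excitation at 546 nm, corrected for dilution. Precipitation was monitored by 600 nm light scatter at 90°. Qmax is the maximum quenching; Q50 is the concentration giving 50% quenching. Means of three experiments, SD.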

SW-620 = test: Antiproliferative activity against human SW620 cells after 72 hrs by MTT assay; assay type: functional, cell-based; conditions: SW-620, 72 h; procedure, shortened: as §1
[3] = Antiproliferative activity against human C33 cells after 72 hrs by MTT assay; assay type: functional, cell-based; conditions: C33, 72 h; procedure, shortened: as §1
HeLa = test: Antiproliferative activity against human HeLa cells after 72 hrs by MTT assay; assay type: functional, cell-based; procedure, shortened: as §1
K562 = test: Antiproliferative activity against human K562 cells after 72 hrs by MTT assay; assay type: functional, cell-based; conditions: K562, 72 h; procedure, shortened: as §1

| IC50 (SW480) [µM] | Ratio (DNA [1]) | Q50 (DNA [2]) [µM] | IC50 (SW-620) [µM] | IC50 (HeLa) [µM] | IC50 (K562) [µM] | SMILES | IC50 [3] [µM] |
| --- | --- | --- | --- | --- | --- | --- | --- |
| 111 | 2 | 1.29 | 130 | – | – | CSc1nc2c(Nc3cccc(Cl)c3)c3ccccc3nc2s1 | 129 |
| 101 | 2.37 | 4.18 | 119 | – | – | CNc1cccc(Nc2c3ccccc3nc3sc(SC)nc23)c1 | 134 |
| – | 6.49 | 7.36 | – | – | – | Nc1cc(CO)cc(Nc2c3ccccc3nc3ccccc23)c1 | – |
| > 200 | 0.9 | 14.3 | > 200 | 140 | 120 | CSc1nc2c(Nc3ccc(C#N)cc3)c3ccccc3nc2s1 | > 200 |
| 28.7 | 0.68 | 11.5 | 43.8 | 7.75 | 8.01 | CSc1nc2c(Nc3cccc(C#N)c3)c3ccccc3nc2s1 | 15.1 |
| > 200 | 0.31 | 13.6 | > 200 | > 200 | > 200 | CSc1nc2c(Nc3ccccc3)c3ccccc3nc2s1 | 154 |
| 19.5 | 2.36 | 11.1 | 15.2 | 12.9 | 9.28 | CCN(CC)CCNc1nc2c(Cl)c3ccccc3nc2s1 | 9.35 |
| > 200 | 0.79 | 22.6 | 184 | > 200 | 143 | CSc1nc2c(Nc3cc(N)cc(CO)c3)c3ccccc3nc2s1 | > 200 |
| 147 | 2.15 | 7.64 | 146 | > 200 | 173 | CSc1nc2c(Nc3cccc(O)c3)c3ccccc3nc2s1 | 146 |
| – | 3.08 | 0.53 | – | – | – | CSc1nc2c(Nc3cccc(C(F)(F)F)c3)c3ccccc3nc2s1 | 59.7 |
| – | – | – | – | – | – | COc1cc(NS(C)(=O)=O)ccc1Nc1c2ccccc2nc2ccccc12 [AMSACRINE] | 8.8 |
| – | 0.46 | 52.5 | – | – | – | CCN(CC)CCNc1nc2c(Nc3ccccc3)c3ccccc3nc2s1 | 22.4 |
| > 200 | 0.39 | 9.48 | 111 | > 200 | 77.2 | COc1ccc(Nc2c3ccccc3nc3sc(SC)nc23)cc1 | > 200 |
| 28 | 4.87 | 9.44 | 16.9 | 13 | 7.85 | CCN(CC)CCNc1c2ccccc2nc2sc(SC)nc12 | 9.06 |
| > 200 | 0.82 | 18.4 | 154 | > 200 | 85.3 | CSc1nc2c(Nc3cccc(NC(C)=O)c3)c3ccccc3nc2s1 | > 200 |
| > 200 | 1.17 | 6.96 | > 200 | 176 | 143 | CSc1nc2c(Nc3cccc(N)c3)c3ccccc3nc2s1 | 139 |
| 66.7 | 1.79 | 3.71 | 26.6 | 25.3 | 22.2 | COc1cccc(Nc2c3ccccc3nc3sc(SC)nc23)c1 | 75.4 |
| > 200 | – | – | 161 | 152 | > 200 | CSc1nc2c(Nc3cccc([N+](=O)[O-])c3)c3ccccc3nc2s1 | > 200 |
| > 200 | 0.84 | 2.19 | 146 | 124 | – | CSc1nc2c(Nc3ccc(Cl)cc3)c3ccccc3nc2s1 | > 200 |
| 13.6 | 1.39 | 16.6 | 19.7 | 21.7 | 12.5 | CCN(CC)CCNC(=O)c1cccc(Nc2c3ccccc3nc3sc(SC)nc23)c1 | 19.9 |
